From ChEMBL document CHEMBL2424622, “Development of amino-pyrimidine inhibitors of c-Jun N-terminal kinase (JNK): kinase profiling guided optimization of a 1,2,3-benzotriazole lead” (Bioorg Med Chem Lett, 2013)

Experiments:
[1] = target: Insulin-like growth factor 1 receptor (Homo sapiens) (UniProt P08069); test: Competitive binding affinity to IGF1R (unknown origin) at 10 uM in presence of ATP relative to control
Method in brief: (§1)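 In vitro ATP-site competition binding assay, part of profiling against a diverse panel of 128 kinases. Each compound was tested at a single concentration of 10 µM. Kinome selectivity was summarized as S15 selectivity scores.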

[2] = target: Tyrosine-protein kinase Lyn (Homo sapiens) (UniProt P07948); test: Competitive binding affinity to LYN (unknown origin) at 10 uM in presence of ATP relative to control; method in brief: as §1
Sequence of Tyrosine-protein kinase Lyn (Homo sapiens) (P07948 2-512 limits assumed): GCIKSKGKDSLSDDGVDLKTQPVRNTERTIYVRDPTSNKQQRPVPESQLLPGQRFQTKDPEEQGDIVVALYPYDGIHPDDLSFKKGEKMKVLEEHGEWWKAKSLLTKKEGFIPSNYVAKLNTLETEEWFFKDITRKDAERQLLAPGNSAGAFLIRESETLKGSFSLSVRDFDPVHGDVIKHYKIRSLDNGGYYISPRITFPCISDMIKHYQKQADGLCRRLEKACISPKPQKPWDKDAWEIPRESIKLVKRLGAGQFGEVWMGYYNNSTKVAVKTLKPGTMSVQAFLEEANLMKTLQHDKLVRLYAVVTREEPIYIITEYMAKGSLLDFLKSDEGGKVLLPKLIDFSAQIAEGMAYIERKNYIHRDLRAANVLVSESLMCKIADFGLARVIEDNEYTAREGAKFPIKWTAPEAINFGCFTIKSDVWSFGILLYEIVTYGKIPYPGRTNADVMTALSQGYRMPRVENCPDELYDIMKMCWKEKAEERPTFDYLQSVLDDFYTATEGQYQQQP

[3] = target: T1, Myotonin-protein kinase (Homo sapiens) (UniProt Q09013); test: Competitive binding affinity to DMPK (unknown origin) at 10 uM in presence of ATP relative to control
T1 sequence (whole entry): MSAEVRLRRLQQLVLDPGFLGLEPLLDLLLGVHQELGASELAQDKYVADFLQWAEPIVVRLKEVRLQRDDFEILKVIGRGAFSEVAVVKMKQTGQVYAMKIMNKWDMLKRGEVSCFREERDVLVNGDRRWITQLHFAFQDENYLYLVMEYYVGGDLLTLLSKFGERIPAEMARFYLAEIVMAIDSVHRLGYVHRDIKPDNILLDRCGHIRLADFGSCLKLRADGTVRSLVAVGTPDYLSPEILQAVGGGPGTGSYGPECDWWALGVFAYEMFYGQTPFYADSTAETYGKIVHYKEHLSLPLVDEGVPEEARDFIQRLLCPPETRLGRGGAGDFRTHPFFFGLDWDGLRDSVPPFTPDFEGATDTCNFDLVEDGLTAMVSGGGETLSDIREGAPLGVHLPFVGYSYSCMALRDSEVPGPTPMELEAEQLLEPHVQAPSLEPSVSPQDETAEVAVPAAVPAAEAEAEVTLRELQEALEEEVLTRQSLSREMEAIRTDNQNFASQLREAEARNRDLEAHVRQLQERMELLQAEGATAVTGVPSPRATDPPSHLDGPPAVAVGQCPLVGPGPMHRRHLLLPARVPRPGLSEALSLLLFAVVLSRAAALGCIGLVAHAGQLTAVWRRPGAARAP

LIM domain kinase 1 = LIM domain kinase 1 (Homo sapiens, UniProt P53667); test: Competitive binding affinity to LIMK1 (unknown origin) at 10 uM in presence of ATP relative to control; method in brief: as §1
Sequence of LIM domain kinase 1 (P53667 whole entry, looked up, the tested form may be a part): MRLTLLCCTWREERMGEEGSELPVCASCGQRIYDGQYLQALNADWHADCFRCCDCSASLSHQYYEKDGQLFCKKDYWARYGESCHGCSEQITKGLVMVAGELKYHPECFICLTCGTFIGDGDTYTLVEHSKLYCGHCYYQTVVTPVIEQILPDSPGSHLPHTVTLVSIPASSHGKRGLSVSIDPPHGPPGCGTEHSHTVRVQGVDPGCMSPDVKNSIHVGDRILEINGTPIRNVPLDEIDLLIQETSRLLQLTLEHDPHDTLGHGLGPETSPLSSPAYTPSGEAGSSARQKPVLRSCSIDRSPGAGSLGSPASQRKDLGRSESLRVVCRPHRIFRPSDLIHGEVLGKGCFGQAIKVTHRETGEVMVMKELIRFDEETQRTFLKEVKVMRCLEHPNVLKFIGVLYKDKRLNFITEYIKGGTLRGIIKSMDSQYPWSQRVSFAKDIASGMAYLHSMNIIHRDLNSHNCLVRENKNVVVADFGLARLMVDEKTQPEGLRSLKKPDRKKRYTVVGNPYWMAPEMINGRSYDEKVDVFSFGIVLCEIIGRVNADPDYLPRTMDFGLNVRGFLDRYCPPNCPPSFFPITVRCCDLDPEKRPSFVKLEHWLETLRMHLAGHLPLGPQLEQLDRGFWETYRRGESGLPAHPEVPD

[4] = target: Tyrosine-protein kinase JAK1 (Homo sapiens) (UniProt P23458); test: Competitive binding affinity to JAK1 kinase domain 1 (unknown origin) at 10 uM in presence of ATP relative to control; method in brief: as §1
Sequence of Tyrosine-protein kinase JAK1 (Homo sapiens) (P23458 whole entry, the tested form may be a part): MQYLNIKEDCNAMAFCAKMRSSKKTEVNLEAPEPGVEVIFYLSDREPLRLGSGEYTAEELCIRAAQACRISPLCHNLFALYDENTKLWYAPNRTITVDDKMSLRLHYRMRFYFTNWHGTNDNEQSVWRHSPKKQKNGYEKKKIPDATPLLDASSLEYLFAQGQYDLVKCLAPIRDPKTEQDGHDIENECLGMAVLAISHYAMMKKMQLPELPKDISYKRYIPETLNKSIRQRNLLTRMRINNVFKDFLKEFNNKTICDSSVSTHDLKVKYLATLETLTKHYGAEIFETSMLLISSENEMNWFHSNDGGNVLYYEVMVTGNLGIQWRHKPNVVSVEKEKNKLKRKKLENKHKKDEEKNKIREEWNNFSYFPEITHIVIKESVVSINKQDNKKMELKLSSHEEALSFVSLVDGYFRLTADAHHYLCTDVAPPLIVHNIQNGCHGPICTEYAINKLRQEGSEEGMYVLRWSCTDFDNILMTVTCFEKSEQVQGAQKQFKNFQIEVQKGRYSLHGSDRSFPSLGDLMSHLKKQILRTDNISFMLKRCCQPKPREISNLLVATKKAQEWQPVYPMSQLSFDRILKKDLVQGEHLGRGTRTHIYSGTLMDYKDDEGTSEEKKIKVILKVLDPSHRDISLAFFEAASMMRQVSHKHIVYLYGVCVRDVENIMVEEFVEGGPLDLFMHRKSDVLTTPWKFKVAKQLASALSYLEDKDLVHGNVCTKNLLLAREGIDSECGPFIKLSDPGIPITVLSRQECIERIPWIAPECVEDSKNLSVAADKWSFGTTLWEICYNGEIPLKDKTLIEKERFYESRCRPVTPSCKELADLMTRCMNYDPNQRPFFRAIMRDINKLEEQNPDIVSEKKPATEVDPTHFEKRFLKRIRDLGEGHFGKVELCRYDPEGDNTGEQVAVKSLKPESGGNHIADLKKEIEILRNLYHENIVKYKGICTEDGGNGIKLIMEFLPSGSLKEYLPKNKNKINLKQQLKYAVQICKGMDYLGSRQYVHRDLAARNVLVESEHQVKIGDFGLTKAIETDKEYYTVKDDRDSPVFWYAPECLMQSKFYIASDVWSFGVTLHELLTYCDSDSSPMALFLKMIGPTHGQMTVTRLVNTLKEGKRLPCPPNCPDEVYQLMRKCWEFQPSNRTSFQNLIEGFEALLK

[5] = target: Serine/threonine-protein kinase PAK 6 (Homo sapiens) (UniProt Q9NQU5); test: Competitive binding affinity to PAK6 (unknown origin) at 10 uM in presence of ATP relative to control
Method in brief: (§2)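 In vitro ATP-site competition binding assay across a diverse panel of 128 kinases, with compound tested at a single concentration. Kinase selectivity scores (S15) were calculated from the panel profiles.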

[6] = target: T2, Mitogen-activated protein kinase 12 (Homo sapiens) (UniProt P53778); test: Competitive binding affinity to p38-gamma (unknown origin) at 10 uM in presence of ATP relative to control; method in brief: as §2
T2 sequence (whole entry): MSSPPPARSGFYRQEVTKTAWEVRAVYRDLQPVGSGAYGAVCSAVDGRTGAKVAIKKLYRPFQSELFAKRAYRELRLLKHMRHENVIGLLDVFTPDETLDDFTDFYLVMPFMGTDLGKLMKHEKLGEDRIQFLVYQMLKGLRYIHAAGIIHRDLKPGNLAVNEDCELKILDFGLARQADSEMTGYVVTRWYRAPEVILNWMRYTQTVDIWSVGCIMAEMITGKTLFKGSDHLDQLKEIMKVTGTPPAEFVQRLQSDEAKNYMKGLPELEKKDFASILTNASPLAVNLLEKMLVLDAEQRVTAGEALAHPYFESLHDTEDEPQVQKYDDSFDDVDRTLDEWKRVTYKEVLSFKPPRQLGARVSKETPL

[7] = target: Serine/threonine-protein kinase B-raf (Homo sapiens) (UniProt P15056); test: Competitive binding affinity to BRAF (unknown origin) at 10 uM in presence of ATP relative to control
Sequence of Serine/threonine-protein kinase B-raf (Homo sapiens) (P15056 whole entry): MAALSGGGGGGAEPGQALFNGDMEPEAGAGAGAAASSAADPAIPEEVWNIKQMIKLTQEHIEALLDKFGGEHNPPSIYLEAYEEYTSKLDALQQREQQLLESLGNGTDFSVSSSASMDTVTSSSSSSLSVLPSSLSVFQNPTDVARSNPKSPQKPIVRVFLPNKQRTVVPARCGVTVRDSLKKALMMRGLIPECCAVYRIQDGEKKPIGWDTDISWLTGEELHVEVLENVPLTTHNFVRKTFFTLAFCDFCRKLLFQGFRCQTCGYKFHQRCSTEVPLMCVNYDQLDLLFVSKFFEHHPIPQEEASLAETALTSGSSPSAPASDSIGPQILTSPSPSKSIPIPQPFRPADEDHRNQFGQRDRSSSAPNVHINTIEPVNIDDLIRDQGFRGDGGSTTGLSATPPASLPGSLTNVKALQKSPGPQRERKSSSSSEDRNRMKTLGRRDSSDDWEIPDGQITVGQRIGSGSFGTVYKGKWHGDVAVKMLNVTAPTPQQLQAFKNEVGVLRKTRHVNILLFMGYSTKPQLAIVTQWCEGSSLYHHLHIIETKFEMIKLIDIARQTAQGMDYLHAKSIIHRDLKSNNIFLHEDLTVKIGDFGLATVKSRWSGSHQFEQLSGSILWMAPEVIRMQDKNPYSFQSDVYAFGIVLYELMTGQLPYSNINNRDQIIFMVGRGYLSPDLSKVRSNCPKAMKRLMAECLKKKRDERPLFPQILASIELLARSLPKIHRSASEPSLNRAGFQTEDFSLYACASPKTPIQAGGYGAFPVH

[8] = target: Tyrosine-protein kinase Fgr (Homo sapiens) (UniProt P09769); test: Competitive binding affinity to FGR (unknown origin) at 10 uM in presence of ATP relative to control; method in brief: as §1
[9] = target: Tyrosine-protein kinase Blk (Homo sapiens) (UniProt P51451); test: Competitive binding affinity to BLK (unknown origin) at 10 uM in presence of ATP relative to control
Sequence of Tyrosine-protein kinase Blk (Homo sapiens) (P51451 2-505 limits assumed): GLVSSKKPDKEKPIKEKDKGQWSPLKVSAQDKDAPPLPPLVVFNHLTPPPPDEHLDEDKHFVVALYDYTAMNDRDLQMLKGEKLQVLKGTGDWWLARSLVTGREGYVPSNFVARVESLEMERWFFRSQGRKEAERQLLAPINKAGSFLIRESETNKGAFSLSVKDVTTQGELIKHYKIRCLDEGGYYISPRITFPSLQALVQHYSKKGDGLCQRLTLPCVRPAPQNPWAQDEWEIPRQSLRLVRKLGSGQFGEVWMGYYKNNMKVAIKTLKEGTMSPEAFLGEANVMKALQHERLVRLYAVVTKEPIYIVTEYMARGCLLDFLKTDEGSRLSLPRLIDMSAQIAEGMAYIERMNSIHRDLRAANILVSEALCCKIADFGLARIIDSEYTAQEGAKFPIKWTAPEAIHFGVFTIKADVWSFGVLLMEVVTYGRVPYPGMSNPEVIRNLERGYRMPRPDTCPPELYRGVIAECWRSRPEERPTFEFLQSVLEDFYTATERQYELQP

[10] = target: Fibroblast growth factor receptor 2 (Homo sapiens) (UniProt P21802); test: Competitive binding affinity to FGFR2 (unknown origin) at 10 uM in presence of ATP relative to control; method in brief: as §1
[11] = target: T3, Ephrin type-A receptor 6 (Homo sapiens) (UniProt Q9UF33); test: Competitive binding affinity to EPHA6 (unknown origin) at 10 uM in presence of ATP relative to control; method in brief: as §1
T3 sequence (whole entry): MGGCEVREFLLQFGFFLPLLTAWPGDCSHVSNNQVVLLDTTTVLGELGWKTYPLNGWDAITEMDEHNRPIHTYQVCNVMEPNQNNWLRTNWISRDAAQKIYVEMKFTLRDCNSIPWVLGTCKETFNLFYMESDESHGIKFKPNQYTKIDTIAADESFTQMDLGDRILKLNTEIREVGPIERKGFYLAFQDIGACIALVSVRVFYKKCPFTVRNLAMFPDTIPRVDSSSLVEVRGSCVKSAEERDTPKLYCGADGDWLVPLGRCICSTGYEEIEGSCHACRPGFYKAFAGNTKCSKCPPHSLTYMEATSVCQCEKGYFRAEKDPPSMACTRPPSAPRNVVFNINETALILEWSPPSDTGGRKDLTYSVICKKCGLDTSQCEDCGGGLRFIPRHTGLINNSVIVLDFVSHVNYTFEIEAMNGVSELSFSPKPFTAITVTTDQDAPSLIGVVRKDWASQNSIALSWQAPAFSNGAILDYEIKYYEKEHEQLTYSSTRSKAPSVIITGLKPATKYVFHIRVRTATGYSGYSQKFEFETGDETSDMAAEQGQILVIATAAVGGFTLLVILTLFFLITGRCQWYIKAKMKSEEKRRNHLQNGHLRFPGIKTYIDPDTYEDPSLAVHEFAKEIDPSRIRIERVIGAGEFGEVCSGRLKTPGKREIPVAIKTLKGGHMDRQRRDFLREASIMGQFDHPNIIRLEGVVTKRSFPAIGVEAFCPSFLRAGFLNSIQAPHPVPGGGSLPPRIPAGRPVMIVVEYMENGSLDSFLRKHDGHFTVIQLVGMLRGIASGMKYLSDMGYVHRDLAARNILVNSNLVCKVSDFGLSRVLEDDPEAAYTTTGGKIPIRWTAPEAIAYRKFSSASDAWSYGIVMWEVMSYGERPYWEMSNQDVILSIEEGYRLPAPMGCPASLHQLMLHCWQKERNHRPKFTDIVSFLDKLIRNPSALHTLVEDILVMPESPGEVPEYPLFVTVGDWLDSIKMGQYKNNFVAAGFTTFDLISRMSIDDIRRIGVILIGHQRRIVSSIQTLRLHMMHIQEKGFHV

Sequence of Insulin-like growth factor 1 receptor (Homo sapiens) (P08069 31-736 limits assumed): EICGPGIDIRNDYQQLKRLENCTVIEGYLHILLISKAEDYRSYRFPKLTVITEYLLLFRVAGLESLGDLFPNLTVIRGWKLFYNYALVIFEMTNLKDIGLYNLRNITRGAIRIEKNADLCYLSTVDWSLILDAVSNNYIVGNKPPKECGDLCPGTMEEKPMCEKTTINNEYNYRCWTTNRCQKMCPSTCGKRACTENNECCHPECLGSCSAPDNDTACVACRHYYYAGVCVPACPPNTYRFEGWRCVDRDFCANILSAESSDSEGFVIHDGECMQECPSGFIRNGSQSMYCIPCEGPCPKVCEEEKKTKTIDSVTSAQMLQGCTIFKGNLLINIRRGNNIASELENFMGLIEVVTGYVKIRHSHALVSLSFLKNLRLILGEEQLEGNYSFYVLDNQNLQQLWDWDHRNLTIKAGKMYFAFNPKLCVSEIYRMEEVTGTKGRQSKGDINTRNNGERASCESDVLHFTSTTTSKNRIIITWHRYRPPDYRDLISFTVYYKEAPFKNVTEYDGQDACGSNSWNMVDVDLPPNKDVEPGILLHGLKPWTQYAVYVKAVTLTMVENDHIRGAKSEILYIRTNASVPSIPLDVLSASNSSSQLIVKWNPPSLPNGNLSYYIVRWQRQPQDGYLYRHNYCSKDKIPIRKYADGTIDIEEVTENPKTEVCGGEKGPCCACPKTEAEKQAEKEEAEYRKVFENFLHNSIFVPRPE
Sequence of Insulin-like growth factor 1 receptor (Homo sapiens) (P08069 741-1367 limits assumed): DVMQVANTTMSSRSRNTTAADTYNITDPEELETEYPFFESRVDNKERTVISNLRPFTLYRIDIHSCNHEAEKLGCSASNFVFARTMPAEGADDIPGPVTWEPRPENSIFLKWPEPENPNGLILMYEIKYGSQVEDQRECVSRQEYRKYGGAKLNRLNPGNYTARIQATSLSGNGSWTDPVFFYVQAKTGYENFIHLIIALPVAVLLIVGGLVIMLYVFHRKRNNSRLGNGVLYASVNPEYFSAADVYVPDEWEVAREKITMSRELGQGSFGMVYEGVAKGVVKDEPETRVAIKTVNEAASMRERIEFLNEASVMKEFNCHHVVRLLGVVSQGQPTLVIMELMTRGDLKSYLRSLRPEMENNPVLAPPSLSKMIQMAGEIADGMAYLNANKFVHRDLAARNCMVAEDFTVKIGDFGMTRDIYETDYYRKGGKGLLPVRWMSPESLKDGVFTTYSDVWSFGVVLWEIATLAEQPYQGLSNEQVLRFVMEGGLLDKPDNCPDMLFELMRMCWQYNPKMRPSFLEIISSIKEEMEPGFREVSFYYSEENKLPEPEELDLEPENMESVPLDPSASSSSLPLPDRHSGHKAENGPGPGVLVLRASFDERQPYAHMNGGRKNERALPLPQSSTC

SMILES	inhibition [1] [%]	inhibition [2] [%]	inhibition [3] [%]	inhibition (LIM domain kinase 1) [%]	inhibition [4] [%]	inhibition [5] [%]	inhibition [6] [%]	inhibition [7] [%]	inhibition [8] [%]	inhibition [9] [%]	inhibition [10] [%]	inhibition [11] [%]
CS(=O)(=O)CCCOc1cccc2c1ccn2-c1ccnc(N[C@H]2CC[C@H](C(=O)N3CCC(O)CC3)CC2)n1				> 85								
O=C([C@H]1CC[C@H](Nc2nccc(-n3nnc4ccccc43)n2)CC1)N1CCOCC1	< 50	< 50	< 50	78	< 50	< 50	< 50	< 50	82	93	< 50	< 50
O[C@H]1CC[C@H](Nc2nccc(-c3n[nH]c4ccccc34)n2)CC1	95	< 50	80	96	99	86	< 50	< 50	80	92	< 50	< 50

The remaining lines, values ahead:

inhibition [1] [%]	inhibition [2] [%]	inhibition [3] [%]	inhibition (LIM domain kinase 1) [%]	inhibition [4] [%]	inhibition [5] [%]	inhibition [6] [%]	inhibition [7] [%]	inhibition [8] [%]	inhibition [9] [%]	inhibition [10] [%]	inhibition [11] [%]	SMILES
< 50	< 50	< 50	88	88	< 50	< 50	< 50	< 50	< 50	< 50	< 50	O[C@H]1CC[C@H](Nc2nccc(-n3ncc4ccccc43)n2)CC1
< 50	< 50	< 50	77	< 50	< 50	< 50	< 50	< 50	< 50	< 50	< 50	O[C@H]1CC[C@H](Nc2nccc(-n3ccc4ccccc43)n2)CC1
< 50	< 50	< 50	< 50	< 50	< 50	< 50	< 50	80	99	< 50	< 50	N[C@H]1CC[C@H](Nc2nccc(-n3nnc4ccccc43)n2)CC1
< 50	< 50	< 50	87	< 50	< 50	96	< 50	75	88	< 50	< 50	O[C@H]1CC[C@H](Nc2nccc(-n3nnc4ccccc43)n2)CC1
